Measured values published in article PMC9245008 (ACS chemical biology, 2022).

How the values were obtained:
[1] = Oral pharmacokinetics in Sprague-Dawley rats; type: in vivo
[2] = tested on: IL-6 expression in THP-1 cells; assay: Cytokine dose–response curves in THP-1 cells; type: cell-based, human; conditions: read-out: IC50 IL-6 expression; LPS-stimulated THP-1, 24 h
Summary of the method: (§1)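 THP-1 cells differentiated with PMA (100 nM) for up to 72 h, then rested 24 h in PMA-free RPMI. Pretreated with test compound (3.2 nM–32 μM) or DMSO vehicle, then stimulated with LPS (10 ng/mL). After 24 h, TNF, IL-6 and IL-1β in supernatant measured by Luminex and expressed as percent of vehicle control; n = 3.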

[3] = Bioavailability in adult CD-1 mice; type: in vivo
[4] = tested on: TNF expression in THP-1 human macrophages; assay: Cytokine profile in stimulated THP-1 human macrophages; type: cell-based; conditions: 10 μM; THP-1 macrophages stimulated with LPS and IFNγ; vs vehicle
TAK1 [5] = target: T1, TAK1 (Homo sapiens, UniProt O43318); assay: Dose–response of top 10 kinase hits; type: biochemical; conditions: read-out: IC50 TAK1, n = 2
T1 sequence (O43318 with tags, fused parts or gaps limits assumed): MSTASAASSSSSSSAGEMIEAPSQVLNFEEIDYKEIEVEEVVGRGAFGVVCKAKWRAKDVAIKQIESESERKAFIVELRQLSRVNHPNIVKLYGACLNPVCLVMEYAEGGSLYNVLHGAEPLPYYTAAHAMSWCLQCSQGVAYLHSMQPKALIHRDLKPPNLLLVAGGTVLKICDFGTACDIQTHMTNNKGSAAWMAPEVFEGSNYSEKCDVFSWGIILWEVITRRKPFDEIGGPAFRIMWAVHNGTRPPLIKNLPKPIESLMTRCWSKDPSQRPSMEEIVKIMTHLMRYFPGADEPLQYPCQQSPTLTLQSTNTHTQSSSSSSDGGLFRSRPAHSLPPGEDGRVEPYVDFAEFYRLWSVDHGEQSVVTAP

ULK2 = target: T2, ULK2 (Homo sapiens, UniProt Q8IYT8); assay: Dose–response of top 10 kinase hits; type: biochemical; conditions: read-out: IC50 ULK2, n = 2
T2 sequence (Q8IYT8 1-1036): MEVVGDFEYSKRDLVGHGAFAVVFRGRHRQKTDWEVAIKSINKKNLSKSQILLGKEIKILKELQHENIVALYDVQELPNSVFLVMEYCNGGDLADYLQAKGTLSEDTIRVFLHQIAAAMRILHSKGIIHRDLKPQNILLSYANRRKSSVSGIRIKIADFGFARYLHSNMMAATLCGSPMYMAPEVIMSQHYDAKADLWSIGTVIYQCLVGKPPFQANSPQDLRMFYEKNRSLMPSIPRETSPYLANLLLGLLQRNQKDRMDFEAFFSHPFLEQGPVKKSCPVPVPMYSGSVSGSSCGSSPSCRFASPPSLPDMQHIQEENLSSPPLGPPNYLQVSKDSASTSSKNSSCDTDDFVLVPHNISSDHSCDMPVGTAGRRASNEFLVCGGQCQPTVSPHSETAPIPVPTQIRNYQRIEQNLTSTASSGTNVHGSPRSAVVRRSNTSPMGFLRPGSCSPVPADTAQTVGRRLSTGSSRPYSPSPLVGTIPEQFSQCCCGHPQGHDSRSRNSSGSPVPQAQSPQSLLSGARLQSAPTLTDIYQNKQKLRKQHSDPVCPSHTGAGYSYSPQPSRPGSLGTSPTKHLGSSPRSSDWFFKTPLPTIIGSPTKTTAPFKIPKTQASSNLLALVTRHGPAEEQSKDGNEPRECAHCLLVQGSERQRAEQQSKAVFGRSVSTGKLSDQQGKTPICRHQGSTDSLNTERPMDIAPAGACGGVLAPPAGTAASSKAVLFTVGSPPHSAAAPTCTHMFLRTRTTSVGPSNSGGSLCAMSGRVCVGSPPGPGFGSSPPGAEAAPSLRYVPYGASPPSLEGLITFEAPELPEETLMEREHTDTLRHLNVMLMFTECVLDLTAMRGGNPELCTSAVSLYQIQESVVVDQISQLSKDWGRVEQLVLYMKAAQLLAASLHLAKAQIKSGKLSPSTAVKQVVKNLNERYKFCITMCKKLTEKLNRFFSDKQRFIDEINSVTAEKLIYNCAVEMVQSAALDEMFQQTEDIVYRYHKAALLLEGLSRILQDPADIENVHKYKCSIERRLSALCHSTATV

[6] = tested on: IL-1β expression in THP-1 cells; assay: Cytokine dose–response curves in THP-1 cells; type: cell-based, human; conditions: read-out: IC50 IL-1β expression; LPS-stimulated THP-1, 24 h
Summary of the method: as §1

IRAK1 = IRAK1 (Homo sapiens, UniProt P51617); assay: MRC Dundee kinase panel screen at 10 μM; type: biochemical
MAP4K5 = MAP4K5 (Homo sapiens, UniProt Q9Y4K4); assay: MRC Dundee kinase panel screen at 10 μM; type: biochemical
TAK1 [7] = target: T1, TAK1; assay: MRC Dundee kinase panel screen at 10 μM; type: biochemical
TAK1 [8] = target: T3, TAK1 (Homo sapiens, UniProt O43318); assay: Potency of takinib analogues against TAK1; type: biochemical
T3 sequence (O43318 1-303 limits assumed): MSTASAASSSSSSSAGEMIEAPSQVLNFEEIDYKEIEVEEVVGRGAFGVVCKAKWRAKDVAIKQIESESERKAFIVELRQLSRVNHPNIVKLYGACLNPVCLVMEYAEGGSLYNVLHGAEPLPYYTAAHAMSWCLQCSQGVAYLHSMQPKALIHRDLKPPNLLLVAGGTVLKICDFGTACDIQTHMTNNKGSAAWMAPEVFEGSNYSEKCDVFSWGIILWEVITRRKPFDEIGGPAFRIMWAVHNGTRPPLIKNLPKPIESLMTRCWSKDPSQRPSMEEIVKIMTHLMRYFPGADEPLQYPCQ

[9] = oral administration, normal mice

Chain of MAP4K5 (Q9Y4K4 whole entry): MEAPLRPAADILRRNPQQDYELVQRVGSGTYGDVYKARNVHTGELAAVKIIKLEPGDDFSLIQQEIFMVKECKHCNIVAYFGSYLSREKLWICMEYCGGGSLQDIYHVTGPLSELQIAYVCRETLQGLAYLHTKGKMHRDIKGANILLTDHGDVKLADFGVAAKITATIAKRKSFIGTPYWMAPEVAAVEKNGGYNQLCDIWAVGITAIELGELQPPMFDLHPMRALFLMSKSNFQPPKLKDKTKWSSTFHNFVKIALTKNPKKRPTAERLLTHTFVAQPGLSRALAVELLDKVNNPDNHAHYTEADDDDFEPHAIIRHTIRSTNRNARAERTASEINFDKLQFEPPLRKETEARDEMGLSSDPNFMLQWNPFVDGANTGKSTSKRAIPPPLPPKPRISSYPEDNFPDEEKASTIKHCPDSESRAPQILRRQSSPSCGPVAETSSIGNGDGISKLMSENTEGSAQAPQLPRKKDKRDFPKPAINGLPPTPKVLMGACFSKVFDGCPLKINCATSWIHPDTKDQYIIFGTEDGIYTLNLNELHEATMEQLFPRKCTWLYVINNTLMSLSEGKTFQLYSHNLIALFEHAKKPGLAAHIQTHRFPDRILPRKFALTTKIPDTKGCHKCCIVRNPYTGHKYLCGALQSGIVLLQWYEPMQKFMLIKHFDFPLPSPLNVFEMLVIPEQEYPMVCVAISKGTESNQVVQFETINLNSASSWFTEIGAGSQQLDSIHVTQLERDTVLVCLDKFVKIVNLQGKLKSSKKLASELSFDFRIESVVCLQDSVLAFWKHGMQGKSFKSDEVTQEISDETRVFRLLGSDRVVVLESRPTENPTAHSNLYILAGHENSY
Chain of IRAK1 (P51617 whole entry): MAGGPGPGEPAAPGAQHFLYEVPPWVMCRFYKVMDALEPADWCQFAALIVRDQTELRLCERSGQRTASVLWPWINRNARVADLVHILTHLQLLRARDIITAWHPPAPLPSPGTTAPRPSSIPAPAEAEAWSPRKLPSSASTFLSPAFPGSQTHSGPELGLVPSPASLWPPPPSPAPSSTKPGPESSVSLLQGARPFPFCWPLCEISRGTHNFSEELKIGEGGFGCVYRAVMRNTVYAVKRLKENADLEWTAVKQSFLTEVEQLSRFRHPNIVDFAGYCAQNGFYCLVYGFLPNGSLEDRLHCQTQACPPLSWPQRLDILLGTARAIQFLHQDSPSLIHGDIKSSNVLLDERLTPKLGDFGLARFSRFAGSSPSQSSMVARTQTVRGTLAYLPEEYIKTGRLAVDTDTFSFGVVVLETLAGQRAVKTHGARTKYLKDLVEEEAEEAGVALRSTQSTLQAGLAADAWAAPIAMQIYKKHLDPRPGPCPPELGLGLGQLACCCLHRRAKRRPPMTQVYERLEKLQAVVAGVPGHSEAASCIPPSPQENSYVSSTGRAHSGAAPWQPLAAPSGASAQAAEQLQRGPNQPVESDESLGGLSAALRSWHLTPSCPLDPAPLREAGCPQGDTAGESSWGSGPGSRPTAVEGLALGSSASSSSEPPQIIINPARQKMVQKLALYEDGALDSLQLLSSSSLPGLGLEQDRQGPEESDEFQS

CCCn1c(NC(=O)c2cccc(C(N)=O)c2)nc2ccc(CN3CCCCC3)cc21 [HS-276]
time up to which μM serum levels are shown ([1]; post oral gavage, species not stated): up to 8 h | time up to which μM plasma concentration is shown ([1]; rat, 50 mg/kg oral gavage): 8 to 12 h | peak urine concentration ([1]; rat, 50 mg/kg oral gavage, at 12 h): 100 µM | AUC0-last ([1]; rat, PO, 50 mg/kg): 6462 ng·h/mL | Cmax ([1]; rat, PO, 50 mg/kg): 1890 ng/mL | Tmax ([1]; rat, PO, 50 mg/kg): 2 h | half-life ([1]; rat, PO, 50 mg/kg): 5.46 h | IC50 [2]: 0.201 µM | AUC0-last ([3]; mouse, IV, 30 mg/kg): 7960.0 ng·h/mL | Cmax ([3]; mouse, IV, 30 mg/kg): 11,162 ng/ml | Tmax ([3]; mouse, IV, 30 mg/kg): 0.08 h | half-life ([3]; mouse, IV, 30 mg/kg): 1.24 h | %F ([3]; mouse, PO, 30 mg/kg): 98.1% | AUC0-last ([3]; mouse, PO, 30 mg/kg): 7812 ng·h/mL | Cmax ([3]; mouse, PO, 30 mg/kg): 3682 ng/mL | Tmax ([3]; mouse, PO, 30 mg/kg): 1 h | half-life ([3]; mouse, PO, 30 mg/kg): 1.41 h | bioavailability [3, 9]: > 95% | plasma levels [3, 9]: μM plasma levels | reduction of TNF expression [4]: 11 fold | IC50 (TAK1 [5]): 0.008 µM | IC50 (ULK2): 0.063 µM | IC50 [6]: 0.234 µM | enzymatic activity (IRAK1): < 15% | enzymatic activity (MAP4K5): < 15% | enzymatic activity (TAK1 [7]): < 15% | Ki (TAK1 [8]; TAK1): 0.0025 µM | IC50 (TAK1 [8]; read-out: TAK1 IC50): 0.0025 µM
